Experiment [1] addresses Vascular endothelial growth factor receptor 2 (Homo sapiens) (UniProt P35968). Nature of the experiment: Inhibition of VEGF-165-induced VEGFR2 autophosphorylation at Tyr996 in serum-starved HUVEC at 2 uM preincubated for 2 hrs followed by VEGF-165 induction measured after 5 mins by Western blot analysis. The format is cell-based. A general note: A western blot detects proteins with antibodies after separation by electrophoresis.

Experiment [2] relates to HUVEC. The experiment in a line: Effect on TAOK1 gene expression in serum-starved HUVEC after 6 hrs by microarray analysis relative to control. It is filed as functional, Homo sapiens.
Experiment [3] concerns HUVEC. The experiment in a line: Effect on FILIP1L gene expression in serum-starved HUVEC after 6 hrs by microarray analysis relative to control. It is filed as functional, Homo sapiens. The method in brief: (§1)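 Confluent, serum-starved HUVEC (pooled from 3–5 donors, passage ≤4) treated with 2 μM compound or vehicle with 2.5% FBS for 6 h or 24 h. Total RNA hybridized to Illumina Human-HT12 arrays. Data were background-corrected, vst-transformed and rsn-normalized. Hits called by moderated paired t-test versus DMSO-treated cells, p < 0.05 and log2 fold change >|0.5|.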

Experiment [4] concerns HUVEC. Nature of the experiment: Effect on ITGA2 gene expression in serum-starved HUVEC after 6 hrs by microarray analysis relative to control. The format is functional, Homo sapiens. Put shortly: as §1
In experiment [5] the test system is HUVEC. Nature of the experiment: Effect on RHOB gene expression in serum-starved HUVEC after 24 hrs by microarray analysis relative to control. The format is functional, Homo sapiens.
Experiment [6] relates to HUVEC. Nature of the experiment: Effect on CDC20 gene expression in serum-starved HUVEC after 6 hrs by microarray analysis relative to control. The format is functional, Homo sapiens. The method in brief: (§2)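 Serum-starved confluent HUVEC treated with 2 μM compound or DMSO in 2.5% FBS for 6 h or 24 h; RNA hybridized to Illumina Human-HT12 arrays. Data background-corrected, vst-transformed and rsn-normalized. Differential probes called by moderated paired t-test (limma) at p < 0.05 and log2 fold change >|0.5| vs DMSO.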

In experiment [7] the test system is HUVEC. Nature of the experiment: Effect on PNISR gene expression in serum-starved HUVEC after 6 hrs by microarray analysis relative to control. It is filed as functional, Homo sapiens. The method in brief:
(§3)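 Serum-starved confluent HUVEC (pooled from 3–5 donors, passage ≤4) were treated with 2 μM compound or vehicle in 2.5% FBS for 6 h or 24 h, and total RNA was isolated. Hybridization was on Illumina Human-HT12. Data were processed with bgAdjust, vst and rsn normalization. Changes versus DMSO were called by moderated paired t-test at p < 0.05 and |log2 fold change| > 0.5.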

The subject of experiment [8] is HUVEC. Nature of the experiment: Effect on ZWINT gene expression in serum-starved HUVEC after 24 hrs by microarray analysis relative to control. It is filed as functional, Homo sapiens. Put shortly: (§4)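 Confluent serum-starved HUVEC (primary, pooled from 3–5 donors, passage ≤4) treated with 2 μM compound or DMSO vehicle in 2.5% FBS for 6 h or 24 h. Total RNA hybridized to Illumina Human-HT12 arrays, background-corrected, vst-transformed and rsn-normalized. Differential expression versus DMSO by moderated paired t-test (p < 0.05, |log2 fold change| > 0.5).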

The subject of experiment [9] is HUVEC. Nature of the experiment: Effect on HLA-DRB4 gene expression in serum-starved HUVEC after 6 hrs by microarray analysis relative to control. The format is functional, Homo sapiens. The method in brief:
as §1

In experiment [10] the test system is HUVEC. Nature of the experiment: Effect on FAM212A gene expression in serum-starved HUVEC after 24 hrs by microarray analysis relative to control. The format is functional, Homo sapiens. The method in brief:
(§5)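 Serum-starved confluent HUVEC (primary, pooled from 3–5 donors, passage ≤4) treated with 2 μM test compound or DMSO vehicle (working dilutions ≤0.1% v/v) in presence of 2.5% FBS for 6 h or 24 h; total RNA hybridized to Illumina Human-HT12 arrays; background correction, vst, rsn normalization; moderated paired t-test versus DMSO, thresholds p < 0.05 and log2 fold change >|0.5|.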

The subject of experiment [11] is HUVEC. Nature of the experiment: Effect on CD34 gene expression in serum-starved HUVEC after 24 hrs by microarray analysis relative to control. It is filed as functional, Homo sapiens. The method in brief: as §4
For experiment [12], the system named is HUVEC. Nature of the experiment: Effect on LIPG gene expression in serum-starved HUVEC after 24 hrs by microarray analysis relative to control. The format is functional, Homo sapiens.
The test system of experiment [13] is HUVEC. Nature of the experiment: Effect on TK1 gene expression in serum-starved HUVEC after 6 hrs by microarray analysis relative to control. It is filed as functional, Homo sapiens.
Experiment [14] concerns HUVEC. The experiment in a line: Effect on CD68 gene expression in serum-starved HUVEC after 24 hrs by microarray analysis relative to control. It is filed as functional, Homo sapiens. The method in brief: as §2
Experiment [15] relates to HUVEC. Nature of the experiment: Effect on ITGB2 gene expression in serum-starved HUVEC after 6 hrs by microarray analysis relative to control. It is filed as functional, Homo sapiens.
Experiment [16] has as its system HUVEC. The experiment in a line: Effect on VCAM1 gene expression in serum-starved HUVEC after 6 hrs by microarray analysis relative to control. The format is functional, Homo sapiens.
For experiment [17], the system named is HUVEC. The experiment in a line: Effect on LMNB2 gene expression in serum-starved HUVEC after 6 hrs by microarray analysis relative to control. The format is functional, Homo sapiens. Put shortly:
as §3

The subject of experiment [18] is HUVEC. The experiment in a line: Effect on KRT7 gene expression in serum-starved HUVEC after 6 hrs by microarray analysis relative to control. It is filed as functional, Homo sapiens.
The subject of experiment [19] is HUVEC. Nature of the experiment: Effect on FDPS gene expression in serum-starved HUVEC after 24 hrs by microarray analysis relative to control. The format is functional, Homo sapiens. Put shortly: as §1
For experiment [20], the system named is HUVEC. Nature of the experiment: Effect on FAM212A gene expression in serum-starved HUVEC after 6 hrs by microarray analysis relative to control. It is filed as functional, Homo sapiens. Put shortly: as §4
Experiment [21] has as its system HUVEC. The experiment in a line: Effect on SULT1C4 gene expression in serum-starved HUVEC after 24 hrs by microarray analysis relative to control. The format is functional, Homo sapiens.
In experiment [22] the test system is HUVEC. The experiment in a line: Effect on HJURP gene expression in serum-starved HUVEC after 24 hrs by microarray analysis relative to control. The format is functional, Homo sapiens. Put shortly: as §1
Experiment [23] relates to HUVEC. Nature of the experiment: Effect on ESM1 gene expression in serum-starved HUVEC after 24 hrs by microarray analysis relative to control. The format is functional, Homo sapiens. The method in brief:
as §4

In experiment [24] the test system is HUVEC. The experiment in a line: Effect on DBI gene expression in serum-starved HUVEC after 6 hrs by microarray analysis relative to control. The format is functional, Homo sapiens. Put shortly: as §5
Experiment [25] relates to HUVEC. The experiment in a line: Effect on RNU4ATAC gene expression in serum-starved HUVEC after 24 hrs by microarray analysis relative to control. It is filed as functional, Homo sapiens.
Experiment [26] concerns HUVEC. Nature of the experiment: Effect on FUCA1 gene expression in serum-starved HUVEC after 24 hrs by microarray analysis relative to control. The format is functional, Homo sapiens. Put shortly:
as §4

Experiment [27] deals with HUVEC. The experiment in a line: Effect on ATP1B1 gene expression in serum-starved HUVEC after 6 hrs by microarray analysis relative to control. The format is functional, Homo sapiens. The method in brief:
as §2

For experiment [28], the system named is HUVEC. Nature of the experiment: Effect on TM7SF2 gene expression in serum-starved HUVEC after 24 hrs by microarray analysis relative to control. The format is functional, Homo sapiens.
Experiment [29] concerns HUVEC. The experiment in a line: Effect on ANGPT2 gene expression in serum-starved HUVEC after 24 hrs by microarray analysis relative to control. The format is functional, Homo sapiens. The method in brief: as §5
Experiment [30] can be described thus: Downregulation of CCNB2 gene expression in serum-starved HUVEC at 2 uM after 24 hrs by qRT-PCR analysis. The format is functional, cell-based. As to conditions: Homo sapiens. The method in brief: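 Serum-starved confluent HUVEC treated with 2 μM compound or vehicle in 2.5% FBS for 24 h. Total RNA isolated and qRT-PCR run in triplicate (95 °C 5 min; 40 cycles of 95 °C 5 s, 58 °C 20 s, 72 °C 5 s), normalized to RPS18S. Fold change vs control, n = 3.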

Experiment [31] concerns HUVEC. Nature of the experiment: Effect on MTSS1 gene expression in serum-starved HUVEC after 6 hrs by microarray analysis relative to control. It is filed as functional, Homo sapiens.
Experiment [32] relates to HUVEC. The experiment in a line: Effect on CD14 gene expression in serum-starved HUVEC after 6 hrs by microarray analysis relative to control. The format is functional, Homo sapiens. Put shortly:
as §4

Experiment [33] relates to HUVEC. The experiment in a line: Effect on COL8A1 gene expression in serum-starved HUVEC after 6 hrs by microarray analysis relative to control. It is filed as functional, Homo sapiens. The method in brief: as §1
Experiment [34] concerns HUVEC. Nature of the experiment: Effect on TYMS gene expression in serum-starved HUVEC after 6 hrs by microarray analysis relative to control. It is filed as functional, Homo sapiens.

Activity calls are given as the source filed them.

Vascular endothelial growth factor receptor 2 (Homo sapiens), sequence (P35968 whole entry): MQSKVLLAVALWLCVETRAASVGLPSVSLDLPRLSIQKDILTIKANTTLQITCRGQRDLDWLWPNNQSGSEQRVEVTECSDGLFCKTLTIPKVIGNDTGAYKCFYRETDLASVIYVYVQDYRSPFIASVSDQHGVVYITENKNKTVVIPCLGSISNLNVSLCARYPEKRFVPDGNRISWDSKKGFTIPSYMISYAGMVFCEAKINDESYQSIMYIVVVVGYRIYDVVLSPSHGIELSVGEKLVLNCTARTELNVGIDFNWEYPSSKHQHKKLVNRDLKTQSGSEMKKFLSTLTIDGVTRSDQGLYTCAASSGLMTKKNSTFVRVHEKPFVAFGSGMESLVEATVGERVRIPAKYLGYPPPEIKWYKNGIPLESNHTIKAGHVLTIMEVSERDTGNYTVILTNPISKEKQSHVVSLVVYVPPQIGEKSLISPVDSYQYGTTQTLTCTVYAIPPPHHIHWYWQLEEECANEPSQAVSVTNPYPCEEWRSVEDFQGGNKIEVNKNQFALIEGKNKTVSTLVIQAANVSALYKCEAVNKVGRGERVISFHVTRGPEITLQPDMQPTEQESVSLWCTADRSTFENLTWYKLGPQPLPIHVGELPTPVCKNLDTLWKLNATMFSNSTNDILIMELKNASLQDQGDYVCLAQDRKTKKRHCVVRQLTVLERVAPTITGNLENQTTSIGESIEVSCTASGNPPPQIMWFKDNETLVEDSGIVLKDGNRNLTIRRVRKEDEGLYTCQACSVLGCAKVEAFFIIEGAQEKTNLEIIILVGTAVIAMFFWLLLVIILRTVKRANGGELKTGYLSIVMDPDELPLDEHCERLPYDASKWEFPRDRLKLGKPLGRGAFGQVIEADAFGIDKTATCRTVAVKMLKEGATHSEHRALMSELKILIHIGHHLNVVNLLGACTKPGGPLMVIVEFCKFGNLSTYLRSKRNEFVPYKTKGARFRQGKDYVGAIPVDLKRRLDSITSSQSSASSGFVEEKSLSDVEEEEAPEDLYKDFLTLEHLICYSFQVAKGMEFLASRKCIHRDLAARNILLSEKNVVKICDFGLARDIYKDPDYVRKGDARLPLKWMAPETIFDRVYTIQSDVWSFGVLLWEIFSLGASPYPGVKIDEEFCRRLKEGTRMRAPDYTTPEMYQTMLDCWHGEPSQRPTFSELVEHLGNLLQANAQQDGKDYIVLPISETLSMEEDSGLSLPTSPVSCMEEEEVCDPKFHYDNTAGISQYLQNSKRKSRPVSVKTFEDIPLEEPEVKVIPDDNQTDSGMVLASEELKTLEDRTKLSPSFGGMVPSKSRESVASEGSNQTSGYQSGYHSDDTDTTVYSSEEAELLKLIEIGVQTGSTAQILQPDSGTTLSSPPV

Take `COc1ccc(Cn2nc(-c3ccccc3)c3cc(Nc4ccc(N5CCN(C)CC5)cc4)nc(N4CCNCC4)c32)cc1`: the inhibition result in experiment [1] was “Active”. The same compound displayed a log2FC in experiment [2] of -0.1058.

With `COc1ccc(Cn2nc(-c3ccccc3)c3cc(Cl)nc(N4CCNCC4)c32)cc1`, the log2FC in experiment [3] was 0.5185; in experiment [4], 0.5417; in experiment [5] it was 0.5108; in experiment [7] it was 0.5127; in experiment [8], -0.5572. In addition, the “fold change (FC)” value in [6] is 0.127.

Take `COc1ccc(Cn2nc(-c3ccccc3)c3cc(Nc4ccc(N5CCN(C)CC5)cc4)nc(N4CCN(C)CC4)c32)cc1`: the “fold change (FC)” value was 0.3506 in [9]; 0.5468 in [10]; 0.5547 in experiment [11]; 1.3289 in experiment [15]; 0.1414 in experiment [17]; 0.2295 in experiment [18]. For the same compound, the “fold change (FC)” value in experiment [20] is on record as 0.129; in experiment [23], 0.8252; in [24], 0.0722; in experiment [26] it was -1.0254; in experiment [27] it was 0.237; in experiment [29] it was 0.5736. For the same compound, the entries for the “fold change (FC)” value in experiment [31], in experiment [32] and in experiment [33] were 0.2099, 1.7643 and 0.2137, respectively. The log2FC in [12] is 1.1948; in experiment [13], -0.2736; in [14] it was -0.8363; in experiment [16], 0.1271; in experiment [19], 0.8398; in experiment [21], 0.5208. The log2FC is -0.6338 in [22], -0.0618 in experiment [25], 1.5761 in [28] and -0.1879 in experiment [34]. For the same compound, the result in experiment [30] was Active.

For the origin of these results see ChEMBL document CHEMBL3856209, “Novel pyrazolopyridine derivatives as potential angiogenesis inhibitors: Synthesis, biological evaluation and transcriptome-based mechanistic analysis” (Eur J Med Chem, 2016).
